Laboratory results as given in the M2OR odorant receptor database.
Where a chain is given by its changes, count along the chain named.

Columns and labels:
Conditions in all cases: stereoisomer not certain
O1440 = test system: T1, O1440
T1 sequence (whole entry): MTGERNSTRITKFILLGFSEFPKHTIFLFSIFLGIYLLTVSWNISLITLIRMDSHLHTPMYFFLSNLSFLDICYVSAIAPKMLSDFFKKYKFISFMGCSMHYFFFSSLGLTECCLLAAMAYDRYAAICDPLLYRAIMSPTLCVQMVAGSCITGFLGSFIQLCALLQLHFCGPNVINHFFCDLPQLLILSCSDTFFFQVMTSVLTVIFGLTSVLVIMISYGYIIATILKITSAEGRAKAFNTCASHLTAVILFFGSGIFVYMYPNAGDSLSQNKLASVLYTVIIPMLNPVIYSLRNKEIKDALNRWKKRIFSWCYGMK
How it was run: (§1)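 Whether a receptor–molecule pair is responsive (active) rests on the original authors' judgment that its measured signal was statistically different from baseline. Pairs without that judgment are non-responsive (inactive). Sources used varied assay methods, commonly transient luciferase assays in mammalian cell lines.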

O10R2 I170L = test system: T2, O10R2 I170L
T2 sequence (whole entry): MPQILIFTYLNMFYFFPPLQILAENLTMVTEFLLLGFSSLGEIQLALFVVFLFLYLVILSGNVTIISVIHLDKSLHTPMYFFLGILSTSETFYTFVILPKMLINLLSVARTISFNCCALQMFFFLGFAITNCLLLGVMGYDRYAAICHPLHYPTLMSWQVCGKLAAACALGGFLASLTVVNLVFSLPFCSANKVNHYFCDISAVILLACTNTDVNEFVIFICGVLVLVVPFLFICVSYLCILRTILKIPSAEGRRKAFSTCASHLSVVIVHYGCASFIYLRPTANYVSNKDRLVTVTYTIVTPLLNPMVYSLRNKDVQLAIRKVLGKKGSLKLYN
How it was run: as §1

O10T2 I137M = test system: T3, O10T2 I137M
T3 sequence (whole entry): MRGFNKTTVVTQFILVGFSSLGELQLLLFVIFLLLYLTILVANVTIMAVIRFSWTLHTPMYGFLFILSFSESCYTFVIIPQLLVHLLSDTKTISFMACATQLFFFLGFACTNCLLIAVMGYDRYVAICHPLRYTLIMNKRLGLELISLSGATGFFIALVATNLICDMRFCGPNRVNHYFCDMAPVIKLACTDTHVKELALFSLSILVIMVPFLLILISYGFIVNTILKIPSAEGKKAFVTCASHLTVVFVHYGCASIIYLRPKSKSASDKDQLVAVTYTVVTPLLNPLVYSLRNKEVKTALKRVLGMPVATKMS
How it was run: as §1

O10V1 Q123R = test system: T4, O10V1 Q123R
T4 sequence (whole entry): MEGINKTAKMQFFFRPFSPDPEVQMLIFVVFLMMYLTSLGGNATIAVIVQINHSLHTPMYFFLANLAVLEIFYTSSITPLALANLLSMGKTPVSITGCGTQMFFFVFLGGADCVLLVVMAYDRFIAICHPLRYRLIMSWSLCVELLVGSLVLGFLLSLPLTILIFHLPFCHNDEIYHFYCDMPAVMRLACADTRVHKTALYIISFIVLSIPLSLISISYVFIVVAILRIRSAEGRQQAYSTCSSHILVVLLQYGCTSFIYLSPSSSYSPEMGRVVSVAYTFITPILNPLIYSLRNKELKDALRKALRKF
How it was run: as §1

O10X1 N4T R181S = test system: T5, O10X1 N4T R181S
T5 sequence (whole entry): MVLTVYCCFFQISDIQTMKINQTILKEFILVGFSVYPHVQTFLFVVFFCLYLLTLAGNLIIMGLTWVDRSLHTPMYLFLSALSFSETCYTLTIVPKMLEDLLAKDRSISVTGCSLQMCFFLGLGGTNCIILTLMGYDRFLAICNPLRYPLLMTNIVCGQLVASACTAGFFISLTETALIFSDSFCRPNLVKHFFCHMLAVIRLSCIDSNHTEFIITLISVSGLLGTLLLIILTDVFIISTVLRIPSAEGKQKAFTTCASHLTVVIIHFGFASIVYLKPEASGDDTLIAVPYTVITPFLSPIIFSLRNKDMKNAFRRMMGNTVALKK
How it was run: as §1

O11G2 F3I I99N V116I = test system: T6, O11G2 F3I I99N V116I
T6 sequence (whole entry): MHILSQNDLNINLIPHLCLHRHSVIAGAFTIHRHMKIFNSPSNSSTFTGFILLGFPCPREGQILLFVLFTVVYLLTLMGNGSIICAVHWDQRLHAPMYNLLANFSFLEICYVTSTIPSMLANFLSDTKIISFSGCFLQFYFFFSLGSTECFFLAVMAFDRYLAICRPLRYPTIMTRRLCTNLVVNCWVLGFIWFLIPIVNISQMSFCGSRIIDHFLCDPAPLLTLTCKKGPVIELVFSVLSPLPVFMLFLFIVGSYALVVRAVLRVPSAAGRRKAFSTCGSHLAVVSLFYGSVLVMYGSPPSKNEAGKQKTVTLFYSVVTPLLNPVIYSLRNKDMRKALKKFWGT
How it was run: as §1

O11H1 M240V = test system: T7, O11H1 M240V
T7 sequence (whole entry): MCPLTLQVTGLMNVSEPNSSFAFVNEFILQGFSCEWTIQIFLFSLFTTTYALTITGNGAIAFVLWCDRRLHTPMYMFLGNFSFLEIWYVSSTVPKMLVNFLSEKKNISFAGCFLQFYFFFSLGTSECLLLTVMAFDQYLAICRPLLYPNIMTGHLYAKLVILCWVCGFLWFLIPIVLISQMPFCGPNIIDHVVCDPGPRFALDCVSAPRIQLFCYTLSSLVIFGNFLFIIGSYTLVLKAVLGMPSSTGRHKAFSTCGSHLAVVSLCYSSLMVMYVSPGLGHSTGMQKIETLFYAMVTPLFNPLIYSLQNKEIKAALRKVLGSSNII
How it was run: as §1

O11H6 I107T = test system: T8, O11H6 I107T
T8 sequence (whole entry): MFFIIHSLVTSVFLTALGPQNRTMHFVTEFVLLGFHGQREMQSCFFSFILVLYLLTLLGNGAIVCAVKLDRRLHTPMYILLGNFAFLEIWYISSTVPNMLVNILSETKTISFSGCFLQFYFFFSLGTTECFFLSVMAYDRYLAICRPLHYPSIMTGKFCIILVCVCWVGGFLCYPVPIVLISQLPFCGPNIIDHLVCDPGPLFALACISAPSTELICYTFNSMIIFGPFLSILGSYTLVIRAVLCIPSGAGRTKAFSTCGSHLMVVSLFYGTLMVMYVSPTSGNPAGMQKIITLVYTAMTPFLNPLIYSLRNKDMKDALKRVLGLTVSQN
How it was run: as §1

O11HC C156Y V240M = test system: T9, O11HC C156Y V240M
T9 sequence (whole entry): T7 sequence (whole entry) with S33T, R68W, V240M
How it was run: as §1

O12D2 S104F = test system: T10, O12D2 S104F
T10 sequence (whole entry): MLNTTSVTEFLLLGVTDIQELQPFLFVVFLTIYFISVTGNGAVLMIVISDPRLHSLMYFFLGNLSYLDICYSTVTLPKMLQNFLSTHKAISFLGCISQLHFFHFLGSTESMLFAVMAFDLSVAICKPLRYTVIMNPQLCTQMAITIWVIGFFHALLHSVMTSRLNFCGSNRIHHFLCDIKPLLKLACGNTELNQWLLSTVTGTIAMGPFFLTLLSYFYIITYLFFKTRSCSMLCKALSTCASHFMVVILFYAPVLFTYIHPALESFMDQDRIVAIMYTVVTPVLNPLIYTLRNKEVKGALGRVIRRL
How it was run: as §1

O13C2 H6Q = test system: T11, O13C2 H6Q
T11 sequence (whole entry): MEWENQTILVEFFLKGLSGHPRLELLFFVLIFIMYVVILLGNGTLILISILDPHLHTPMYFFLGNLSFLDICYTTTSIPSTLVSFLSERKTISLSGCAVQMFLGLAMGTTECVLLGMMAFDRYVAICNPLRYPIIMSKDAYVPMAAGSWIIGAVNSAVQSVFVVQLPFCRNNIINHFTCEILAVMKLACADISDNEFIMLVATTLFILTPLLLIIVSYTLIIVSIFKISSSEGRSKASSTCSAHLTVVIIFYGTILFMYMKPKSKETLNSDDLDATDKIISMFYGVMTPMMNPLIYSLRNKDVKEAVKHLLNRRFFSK
How it was run: as §1

O13C8 A19D = test system: T12, O13C8 A19D
T12 sequence (whole entry): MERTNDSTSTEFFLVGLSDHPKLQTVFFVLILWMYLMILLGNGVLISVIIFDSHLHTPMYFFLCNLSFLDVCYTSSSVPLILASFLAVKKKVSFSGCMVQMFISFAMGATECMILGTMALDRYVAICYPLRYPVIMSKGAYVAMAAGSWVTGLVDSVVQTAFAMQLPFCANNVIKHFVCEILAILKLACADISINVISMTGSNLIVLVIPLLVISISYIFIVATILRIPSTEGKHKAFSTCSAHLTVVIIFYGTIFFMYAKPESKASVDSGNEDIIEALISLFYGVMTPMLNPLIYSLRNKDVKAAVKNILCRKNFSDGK
How it was run: as §1

O13C9 H17L V19G L23H = test system: T13, O13C9 H17L V19G L23H
T13 sequence (whole entry): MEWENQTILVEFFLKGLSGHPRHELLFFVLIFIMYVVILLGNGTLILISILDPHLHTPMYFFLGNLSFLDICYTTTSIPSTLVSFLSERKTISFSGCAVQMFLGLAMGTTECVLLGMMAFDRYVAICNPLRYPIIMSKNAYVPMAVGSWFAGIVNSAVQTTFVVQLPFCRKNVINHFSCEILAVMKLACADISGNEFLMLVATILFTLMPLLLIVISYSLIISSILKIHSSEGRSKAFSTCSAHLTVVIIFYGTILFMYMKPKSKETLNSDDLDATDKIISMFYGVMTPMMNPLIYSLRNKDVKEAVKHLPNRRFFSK
How it was run: as §1

O13C9 Q6H = test system: T14, O13C9 Q6H
T14 sequence (whole entry): T13 sequence (whole entry) with Q6H, L17H, G19V, H23L
How it was run: as §1

O13F1 F18S = test system: T15, O13F1 F18S
T15 sequence (whole entry): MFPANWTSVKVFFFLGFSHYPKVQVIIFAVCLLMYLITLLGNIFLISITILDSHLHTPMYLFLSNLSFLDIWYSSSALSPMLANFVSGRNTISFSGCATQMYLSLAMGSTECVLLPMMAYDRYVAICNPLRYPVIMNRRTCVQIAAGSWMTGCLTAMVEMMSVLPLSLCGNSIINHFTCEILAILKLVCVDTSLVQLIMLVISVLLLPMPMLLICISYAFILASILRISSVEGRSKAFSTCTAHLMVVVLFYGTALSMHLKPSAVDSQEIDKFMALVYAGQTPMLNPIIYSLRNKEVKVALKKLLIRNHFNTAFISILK
How it was run: as §1

O13G1 K46I M146L = test system: T16, O13G1 K46I M146L
T16 sequence (whole entry): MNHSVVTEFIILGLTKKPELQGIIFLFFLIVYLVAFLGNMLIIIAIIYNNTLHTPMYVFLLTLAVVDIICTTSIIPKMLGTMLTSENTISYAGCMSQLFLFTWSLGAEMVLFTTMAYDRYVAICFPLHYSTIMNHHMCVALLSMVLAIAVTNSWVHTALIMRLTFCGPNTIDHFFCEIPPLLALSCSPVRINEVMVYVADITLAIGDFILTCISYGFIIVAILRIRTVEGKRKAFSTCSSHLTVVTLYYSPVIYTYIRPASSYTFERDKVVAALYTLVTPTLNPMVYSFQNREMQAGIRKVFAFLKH
How it was run: as §1

O13G1 = test system: T17, O13G1
T17 sequence (whole entry): T16 sequence (whole entry) with I46K, I132V, L146M
How it was run: as §1

O13H1 Y266S = test system: T18, O13H1 Y266S
T18 sequence (whole entry): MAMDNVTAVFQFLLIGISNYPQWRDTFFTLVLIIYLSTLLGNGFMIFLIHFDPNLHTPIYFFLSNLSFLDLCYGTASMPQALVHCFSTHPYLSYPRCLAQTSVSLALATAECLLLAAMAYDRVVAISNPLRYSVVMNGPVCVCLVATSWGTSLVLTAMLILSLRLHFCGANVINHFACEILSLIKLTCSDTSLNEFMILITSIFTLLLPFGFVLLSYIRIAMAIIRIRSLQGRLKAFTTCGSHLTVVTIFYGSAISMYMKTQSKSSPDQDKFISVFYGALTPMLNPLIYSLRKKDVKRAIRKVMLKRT
How it was run: as §1

O13J1 = test system: T19, O13J1
T19 sequence (whole entry): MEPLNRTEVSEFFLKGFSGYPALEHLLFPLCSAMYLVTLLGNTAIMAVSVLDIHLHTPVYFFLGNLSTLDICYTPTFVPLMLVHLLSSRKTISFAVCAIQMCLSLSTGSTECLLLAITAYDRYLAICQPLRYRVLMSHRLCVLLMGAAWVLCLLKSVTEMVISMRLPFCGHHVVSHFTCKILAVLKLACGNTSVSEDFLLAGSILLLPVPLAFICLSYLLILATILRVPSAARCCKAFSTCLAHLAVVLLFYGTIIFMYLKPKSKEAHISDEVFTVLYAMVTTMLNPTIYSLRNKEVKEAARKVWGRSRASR
How it was run: as §1

O13F1 F18S T254M = test system: T20, O13F1 F18S T254M
T20 sequence (whole entry): T15 sequence (whole entry) with T254M
How it was run: as §1

Measured: odorant receptor agonist call;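 also: active if original authors judged signal statistically different from baseline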

O=C1CCCC=CCCCCCCCCCC1
active: O1440

CC1CCCCCCCCCCCC(=O)C1 (stereo not given)
active: O1440

CC1CC=CCCCCCCCCCC(=O)C1 (stereo not given)
active: O1440

CC1C(C)(C)C2=C(C(=O)CCC2)C1(C)C (stereo not given)
inactive: O1440

CCCCCCCC(=O)CCCCCCC
inactive: O1440

CCCCCCC=CCCC=O
not listed: O1440 | O13F1 F18S T254M
inactive: all other assays above

O=C1C=CCCCCCCCCCCCCO1
active: O1440

CC1CC=CCCCCCCCCC(=O)C1 (stereo not given)
active: O1440

CCC1OC(C)=C(O)C1=O (stereo not given)
not listed: O1440
inactive: all other assays above

O=C1CCCCCCCCCCCCCC1
active: O1440
